Results taken from ChEMBL document CHEMBL4706601, “The endocannabinoid system dual-target ligand N-cycloheptyl-1,2-dihydro-5-bromo-1-(4-fluorobenzyl)-6-methyl-2-oxo-pyridine-3-carboxamide improves disease severity in a mouse model of multiple sclerosis” (Eur J Med Chem, 2020).
The source made the active and inactive calls. The calls are words filed in the database; no cut-off is given here.

What was measured:
[1] = molecular target: Cannabinoid receptor 2 (Mus musculus) (UniProt P47936); assay: Agonist activity at CB2R in LPS induced mouse BV2 cells assessed as decrease in IL6 secretion at 10 uM preincubated for 30 mins followed by LPS stimulation for 4 hrs by ELISA; assay type: cell-based; settings: BV-2, filed as agonist, time 270.0 min
In short: (§1)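 BV-2 murine microglia grown in high-glucose DMEM with 10% FBS. Treatments in FBS-free medium: test agonist 10 μM for 30 min, then LPS 5 μg/ml for 4 h; SR144528 10 μM given 15 min before agonist. DMSO ≤0.1% final. Medium spun 10 min at 1000×g; IL-1β, IL-6, IL-10 quantified by ELISA; three independent experiments in duplicate.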

[2] = molecular target: Cannabinoid receptor 2 (Mus musculus) (UniProt P47936); assay: Agonist activity at CB2R in LPS induced mouse BV2 cells assessed as decrease in IL-1beta secretion at 10 uM preincubated for 30 mins followed by LPS stimulation for 4 hrs by ELISA; assay type: cell-based; settings: BV-2, filed as agonist, time 270.0 min; in short: as §1
[3] = molecular target: Cannabinoid receptor 2 (Mus musculus) (UniProt P47936); assay: Agonist activity at CB2R in LPS induced mouse BV2 cells assessed as increase in IL-10 secretion at 10 uM preincubated for 30 mins followed by LPS stimulation for 4 hrs by ELISA; assay type: cell-based; settings: BV-2, filed as agonist, time 270.0 min; in short: as §1
[4] = molecular target: T1, Lysophosphatidylserine lipase ABHD12 (Homo sapiens, UniProt Q8N2K0); assay: Inhibition of human ABHD12 expressed in HEK293 cells using 2-OG as substrate preincubated for 30 mins followed by substrate addition and measured after 5 mins by liquid scintillation spectroscopy; assay type: cell-based
T1 sequence (Q8N2K0 whole entry): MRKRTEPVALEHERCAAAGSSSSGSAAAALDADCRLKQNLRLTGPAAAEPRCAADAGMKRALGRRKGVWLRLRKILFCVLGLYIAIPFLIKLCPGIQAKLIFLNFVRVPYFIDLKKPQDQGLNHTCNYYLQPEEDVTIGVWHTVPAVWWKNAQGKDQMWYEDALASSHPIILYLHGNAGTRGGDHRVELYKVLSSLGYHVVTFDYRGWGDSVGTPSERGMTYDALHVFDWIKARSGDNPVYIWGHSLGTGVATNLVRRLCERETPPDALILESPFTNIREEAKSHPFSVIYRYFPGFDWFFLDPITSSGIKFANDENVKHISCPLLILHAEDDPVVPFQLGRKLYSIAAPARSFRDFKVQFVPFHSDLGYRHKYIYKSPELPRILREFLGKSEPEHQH
In short: (§2)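 Homogenates (40 µg) from HEK293 stably expressing hABHD6 or hABHD12 pre-incubated with compound 30 min at 37 °C in […], 0.1% BSA, pH 7.6; then 10 μM 2-OG for 5 min at 37 °C. Aqueous phase tritium counted after CHCl3:MeOH stop; no-enzyme blanks and non-transfected HEK293 hydrolysis subtracted. Controls WWL70 10 μM, THL 20 μM.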

Cannabinoid receptor 1 [5] = molecular target: T2, Cannabinoid receptor 1 (Homo sapiens, UniProt P21554); assay: Displacement of [3H]CP55940 from recombinant human CB1R expressed in CHO cell membranes incubated for 90 mins; design: species or system Membrane
[6] = molecular target: T3, Fatty-acid amide hydrolase 1 (Homo sapiens, UniProt O00519); assay: Inhibition of FAAH in human U937 cells using [ethanolamine-1-3H]AEA as substrate preincubated for 15 mins followed by substrate addition and measured after 15 mins by liquid scintillation spectroscopy; assay type: cell-based, U-937
T3 sequence (O00519 whole entry): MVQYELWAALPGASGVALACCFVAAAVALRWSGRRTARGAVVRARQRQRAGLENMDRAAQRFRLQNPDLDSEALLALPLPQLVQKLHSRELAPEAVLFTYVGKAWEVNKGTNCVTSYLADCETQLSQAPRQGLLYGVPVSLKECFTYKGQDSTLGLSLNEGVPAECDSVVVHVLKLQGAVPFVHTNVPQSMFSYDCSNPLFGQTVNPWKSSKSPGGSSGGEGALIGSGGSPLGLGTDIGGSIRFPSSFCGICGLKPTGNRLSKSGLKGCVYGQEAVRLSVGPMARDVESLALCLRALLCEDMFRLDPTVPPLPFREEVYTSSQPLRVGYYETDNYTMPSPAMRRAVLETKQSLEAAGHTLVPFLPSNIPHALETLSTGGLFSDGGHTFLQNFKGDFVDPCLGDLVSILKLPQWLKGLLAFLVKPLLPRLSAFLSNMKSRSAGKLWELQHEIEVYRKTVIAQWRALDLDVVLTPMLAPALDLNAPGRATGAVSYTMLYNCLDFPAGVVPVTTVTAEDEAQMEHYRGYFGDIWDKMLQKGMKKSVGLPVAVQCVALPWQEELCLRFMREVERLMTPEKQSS
In short: (§3)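 Intact U937 cells, 10^6 per condition, pre-incubated with compound 15 min at 37 °C with shaking (screen at 10 μM; full curves for hits). Substrate: 1 μM AEA with 1 nM [3H]AEA (FAAH) or 10 μM 2-OG with 5 nM [3H]2-OG (MAGL), 15 min at 37 °C. Stopped with CHCl3:MeOH 1:1, aqueous tritium counted; mean ± SD, ≥3 experiments in triplicate.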

Monoglyceride lipase = molecular target: T4, Monoglyceride lipase (Homo sapiens, UniProt Q99685); assay: Inhibition of MAGL in human U937 cells using [glycerol-1,2,3-3H]2-OG as substrate preincubated for 15 mins followed by substrate addition and measured after 15 mins by liquid scintillation spectroscopy; assay type: cell-based, U-937; in short: as §3
T4 sequence (Q99685 whole entry): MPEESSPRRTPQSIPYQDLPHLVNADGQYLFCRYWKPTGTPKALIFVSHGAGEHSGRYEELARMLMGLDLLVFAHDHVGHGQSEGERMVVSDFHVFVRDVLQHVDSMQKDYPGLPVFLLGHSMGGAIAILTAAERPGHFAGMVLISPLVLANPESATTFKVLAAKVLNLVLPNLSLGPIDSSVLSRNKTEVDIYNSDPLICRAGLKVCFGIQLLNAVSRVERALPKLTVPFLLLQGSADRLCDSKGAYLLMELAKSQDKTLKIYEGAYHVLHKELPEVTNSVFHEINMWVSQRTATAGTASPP

Cannabinoid receptor 2 [7] = molecular target: T5, Cannabinoid receptor 2 (Homo sapiens, UniProt P34972); assay: Displacement of [3H]CP55940 from recombinant human CB2R expressed in CHO cell membranes incubated for 90 mins; design: species or system Membrane
[8] = molecular target: T6, Monoacylglycerol lipase ABHD6 (Homo sapiens, UniProt Q9BV23); assay: Inhibition of human ABHD6 expressed in HEK293 cells using 2-OG as substrate preincubated for 30 mins followed by substrate addition and measured after 5 mins by liquid scintillation spectroscopy; assay type: cell-based; in short: as §2
T6 sequence (Q9BV23 whole entry): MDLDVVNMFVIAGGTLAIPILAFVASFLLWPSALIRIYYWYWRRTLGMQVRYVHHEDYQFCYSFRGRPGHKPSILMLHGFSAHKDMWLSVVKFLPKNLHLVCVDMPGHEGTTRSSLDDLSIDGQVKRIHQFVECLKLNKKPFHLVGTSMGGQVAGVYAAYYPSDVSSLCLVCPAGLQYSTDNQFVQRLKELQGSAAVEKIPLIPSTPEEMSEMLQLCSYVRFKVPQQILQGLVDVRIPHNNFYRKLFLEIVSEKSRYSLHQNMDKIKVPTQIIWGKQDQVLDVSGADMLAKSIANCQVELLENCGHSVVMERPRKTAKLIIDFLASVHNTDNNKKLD

Cannabinoid receptor 2 [9] = molecular target: T5, Cannabinoid receptor 2; assay: Agonist activity at human CB2R expressed in CHO cell membranes after 90 mins by [35S]GTPgammaS assay; assay type: functional, Membrane
In short: (§4)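 In-house CHO membranes expressing hCB1 or hCB2 (10 µg) in 50 mM Tris-HCl, 3 mM MgCl2, 0.2 mM EDTA, 100 mM NaCl, 0.5% fatty-acid-free BSA, pH 7.4, with 10 μM GDP and 0.1 nM [35S]GTPγS. Incubated 90 min at 30 °C; antagonist pre-incubated 30 min. Nonspecific binding with 10 μM GTPγS; bound label by filtration and counting; ≥3 experiments in triplicate.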

Cannabinoid receptor 1 [10] = molecular target: T2, Cannabinoid receptor 1; assay: Agonist activity at human CB1R expressed in CHO cell membranes after 90 mins by [35S]GTPgammaS assay; assay type: functional, Membrane; in short: as §4
Homo sapiens = species: Homo sapiens; assay: Selectivity index, ratio of Ki for human CB1R expressed in CHO cell membranes to Ki for human CB2R expressed in CHO cell membranes; assay type: cell-based
[11] = molecular target: Cannabinoid receptor 1 (Rattus norvegicus) (UniProt P20272); assay: Agonist activity at CB1R in Sprague-Dawley rat hippocampal synaptosomes assessed as inhibition of 4-AP evoked glutamate release at 10 uM preincubated for 8 mins followed by 4-AP addition in presence of 1 uM CB2R antagonist, SR144528 by HPLC analysis; assay type: subcellular; settings: Hippocampus, filed as agonist
In short: (§5)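 Rat (male Sprague Dawley, 200-250 g) hippocampal synaptosomes from Percoll gradient, superfused at 37 °C (0.5 ml/min); 4-AP 600 μM for 2 min. Compounds and antagonists (SR141716A, SR144528, 1 μM) added 8 min before 4-AP and kept during it; basal effects tested by 2-min exposure alone. Endogenous glutamate by HPLC as pmol/mg protein; overflow = stimulated minus basal in control chambers; n = 3–9, triplicate.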

[12] = molecular target: Cannabinoid receptor 1 (Rattus norvegicus) (UniProt P20272); assay: Agonist activity at CB1R in Sprague-Dawley rat hippocampal synaptosomes assessed as inhibition of 4-AP evoked glutamate release at 10 uM preincubated for 8 mins followed by 4-AP addition by HPLC analysis; assay type: subcellular; settings: Hippocampus, filed as agonist; in short: as §5

T2 sequence (P21554 whole entry): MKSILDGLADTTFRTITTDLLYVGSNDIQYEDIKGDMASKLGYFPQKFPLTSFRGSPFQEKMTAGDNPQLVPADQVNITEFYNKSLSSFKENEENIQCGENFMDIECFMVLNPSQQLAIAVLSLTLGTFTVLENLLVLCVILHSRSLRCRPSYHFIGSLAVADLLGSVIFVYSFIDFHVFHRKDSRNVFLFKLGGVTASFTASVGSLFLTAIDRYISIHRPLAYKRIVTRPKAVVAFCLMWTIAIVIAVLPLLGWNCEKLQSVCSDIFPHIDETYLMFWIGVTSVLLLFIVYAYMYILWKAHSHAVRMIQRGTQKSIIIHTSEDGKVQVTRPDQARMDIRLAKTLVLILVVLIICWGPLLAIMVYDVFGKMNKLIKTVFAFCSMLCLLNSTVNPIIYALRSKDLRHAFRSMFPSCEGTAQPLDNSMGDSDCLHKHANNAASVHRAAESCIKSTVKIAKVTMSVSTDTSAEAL
T5 sequence (P34972 whole entry): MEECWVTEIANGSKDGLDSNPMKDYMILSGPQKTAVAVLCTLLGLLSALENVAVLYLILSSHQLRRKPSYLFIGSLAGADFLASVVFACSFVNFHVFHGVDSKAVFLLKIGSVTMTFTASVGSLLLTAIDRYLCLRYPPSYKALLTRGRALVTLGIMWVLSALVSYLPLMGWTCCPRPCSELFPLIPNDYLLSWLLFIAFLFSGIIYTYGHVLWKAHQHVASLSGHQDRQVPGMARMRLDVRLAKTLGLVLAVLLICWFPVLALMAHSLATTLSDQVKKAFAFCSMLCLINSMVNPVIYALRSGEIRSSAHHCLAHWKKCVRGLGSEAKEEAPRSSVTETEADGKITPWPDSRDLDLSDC
Cannabinoid receptor 2 (Mus musculus), sequence (P47936 whole entry): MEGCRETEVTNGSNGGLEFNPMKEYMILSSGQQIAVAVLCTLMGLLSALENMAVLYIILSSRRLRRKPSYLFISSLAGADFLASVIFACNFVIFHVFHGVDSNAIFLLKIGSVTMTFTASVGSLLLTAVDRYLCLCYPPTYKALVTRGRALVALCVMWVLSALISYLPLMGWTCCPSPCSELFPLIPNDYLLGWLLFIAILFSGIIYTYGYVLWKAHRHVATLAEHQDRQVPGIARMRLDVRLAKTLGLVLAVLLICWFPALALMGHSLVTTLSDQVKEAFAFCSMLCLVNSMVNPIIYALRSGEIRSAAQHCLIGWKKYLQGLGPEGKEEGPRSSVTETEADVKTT
Cannabinoid receptor 1 (Rattus norvegicus), sequence (P20272 whole entry, the tested form may be a part): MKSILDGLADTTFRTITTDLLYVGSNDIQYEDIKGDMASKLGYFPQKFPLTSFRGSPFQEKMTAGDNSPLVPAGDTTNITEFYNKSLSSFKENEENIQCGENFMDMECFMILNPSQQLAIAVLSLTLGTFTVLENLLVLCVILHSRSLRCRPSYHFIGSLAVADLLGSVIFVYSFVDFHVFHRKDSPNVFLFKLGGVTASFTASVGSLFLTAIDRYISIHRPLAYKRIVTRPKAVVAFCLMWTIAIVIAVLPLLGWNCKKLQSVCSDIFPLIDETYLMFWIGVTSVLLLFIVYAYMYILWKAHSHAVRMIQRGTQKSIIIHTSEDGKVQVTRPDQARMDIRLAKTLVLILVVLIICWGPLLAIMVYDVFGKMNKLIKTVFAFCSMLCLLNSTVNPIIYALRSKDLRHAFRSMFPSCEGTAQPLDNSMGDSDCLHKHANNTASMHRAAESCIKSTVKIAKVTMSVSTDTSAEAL

Row | Structure (SMILES) | Activity [1] | Activity [2] | Activity [3] | IC50 [4] [µM] | Ki (Cannabinoid receptor 1 [5]) [µM] | IC50 [6] [µM] | IC50 (Monoglyceride lipase) [µM] | Ki (Cannabinoid receptor 2 [7]) [µM] | IC50 [8] [µM] | EC50 (Cannabinoid receptor 2 [9]) [µM] | EC50 (Cannabinoid receptor 1 [10]) [µM] | Ratio Ki (Homo sapiens) | Activity [11] | Activity [12]
1 | CCCC(C)(C)c1ccc2c(c1)OC(C)(C)[C@@H]1CC=C(C)C[C@@H]21 | Active | Active | Active | – | – | – | – | – | – | – | – | – | – | –
2 | COc1ccc(-c2cc(C(=O)NC3CCCCCC3)c(OCc3ccc(F)cc3)nc2C)cc1 | – | – | – | > 10 | > 10 | > 10 | > 10 | 0.919 | 0.53 | – | – | – | – | –
3 | Cc1nc(OCc2ccc(F)cc2)c(C(=O)NC2CCCCCC2)cc1-c1ccc(F)cc1 | – | – | – | > 10 | 4.6 | > 10 | > 10 | 0.531 | > 10 | – | – | – | – | –
4 | Cc1c(Br)cc(C(=O)NC2CCNCC2)c(=O)n1Cc1ccc(F)cc1 | – | – | – | > 10 | > 10 | > 10 | > 10 | > 10 | > 10 | – | – | – | – | –
5 | Cc1ccc(C(=O)NC2CCCCCC2)c(=O)n1Cc1ccc(F)cc1 | – | – | – | > 10 | 0.0377 | > 10 | > 10 | 0.0047 | > 10 | 0.00415 | 0.0404 | – | – | –
6 | Cc1ccc(C(=O)NC2CCCCCC2)c(OCc2ccc(F)cc2)n1 | – | – | – | > 10 | 0.0166 | > 10 | > 10 | 0.0339 | > 10 | 0.0116 | 0.0862 | 0.49 | – | –
7 | CCCCC/C=C\C/C=C\C/C=C\C/C=C\CCCC(=O)NCCCl | – | – | – | – | – | – | – | – | – | – | – | – | Active | Active
